# Measurements: ChEMBL document CHEMBL2086284, “(Z)-1-aryl-3-arylamino-2-propen-1-ones, highly active stimulators of tubulin polymerization: synthesis, structure-activity relationship (SAR), tubulin polymerization, and cell growth inhibition studies” (J Med Chem, 2012)
# The source made the active and inactive calls. The calls are words filed in the database; no cut-off is given here.
# Columns and labels:
# MCF7 = assay: Cytotoxicity against human MCF7 cells expressing estrogen receptor after 96 hrs by trypan blue exclusion assay; type: functional, cell-based; conditions: MCF7, 96 h
# Method in brief: (§1)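 Cells grown in DMEM or RPMI with 10% FBS and penicillin-streptomycin. Seeded at 1.0 × 10^5 cells/mL/well in 6-well dishes; compounds were added 24 h later at various concentrations. Viable cells were counted by trypan blue exclusion from duplicate wells after 96 h of treatment, giving a dose-response endpoint.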
# HCT-15 = assay: Cytotoxicity against human HCT15 cells after 96 hrs by trypan blue exclusion assay; type: functional, cell-based; conditions: HCT-15, 96 h; method in brief: as §1
# SK-MEL-28 = assay: Cytotoxicity against human SK-MEL-28 cells after 96 hrs by trypan blue exclusion assay; type: functional, cell-based; conditions: SK-MEL-28, 96 h; method in brief: as §1
# PANC-1 = assay: Cytotoxicity against human PANC1 cells after 96 hrs by trypan blue exclusion assay; type: functional, cell-based; conditions: PANC-1, 96 h; method in brief: as §1
# K562 = assay: Cytotoxicity against human K562 cells after 96 hrs by trypan blue exclusion assay; type: functional, cell-based; conditions: K562, 96 h; method in brief: as §1
# HeLa [1] = assay: Cytotoxicity against human HeLa cells after 96 hrs by trypan blue exclusion assay; type: functional, cell-based; method in brief: as §1
# HeLa [2] = assay: Inhibition of cytoplasmic microtubule polymerization in human HeLa cells at 0.5 uM after 18 hrs by FITC-conjugated DAPI staining based fluorescence microscopy; type: cell-based
# Method in brief: (§2)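 HeLa grown on glass coverslips and exposed for 18 h to test agent (0.25 or 0.5 μM), paclitaxel or vincristine (0.005 μM), or DMSO. Cells were fixed in 4% paraformaldehyde, blocked, permeabilised, and stained with FITC anti-α-tubulin (1:400) and then DAPI (0.5 ug/mL). Mitotic spindles or interphase cytoplasmic microtubules were scored by fluorescence microscopy at 100x.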
# [3] = Cytotoxicity against human HTB-126 cells after 96 hrs by trypan blue exclusion assay; type: functional, cell-based; conditions: HTB126, 96 h; method in brief: as §1
# DU-145 [4] = assay: Cytotoxicity against androgen receptor-deficient human DU145 cells after 96 hrs by trypan blue exclusion assay; type: functional, cell-based; conditions: DU-145, 96 h; method in brief: as §1
# [5] = Cytotoxicity against human MESSA/DX5 cells after 96 hrs by trypan blue exclusion assay; type: functional, cell-based; conditions: MES-SA/Dx5, 96 h; method in brief: as §1
# NCI-N87 = assay: Cytotoxicity against human NCI-N87 cells after 96 hrs by trypan blue exclusion assay; type: functional, cell-based; conditions: NCI-N87, 96 h; method in brief: as §1
# DU-145 [6] = assay: Cell cycle arrest in human DU145 cells assessed as accumulation at G2/M phase after 24 hrs using propidium iodide staining by FACS analysis; type: functional, cell-based
# Method in brief: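 DU145 plated at 1.0 × 10^6 cells per dish, treated 24 h later for 24 h across a range of concentrations. Cells were fixed in ice-cold 70% ethanol, stained with propidium iodide plus RNase A for 30 min at 37 °C, and DNA content was read by flow cytometry. Phases: G1 (2N), S (>2N<4N), G2/M (4N). N=3.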
# SK-BR-3 = assay: Cytotoxicity against estrogen receptor-deficient human SKBR3 cells after 96 hrs by trypan blue exclusion assay; type: functional, cell-based; conditions: SK-BR-3, 96 h; method in brief: as §1
# [7] = Cytotoxicity against human MES-SA cells after 96 hrs by trypan blue exclusion assay; type: functional, cell-based; method in brief: as §1
# BT-20 = assay: Cytotoxicity against estrogen receptor-deficient human BT20 cells after 96 hrs by trypan blue exclusion assay; type: functional, cell-based; conditions: BT-20, 96 h; method in brief: as §1
# HeLa [8] = assay: Induction of mitotic arrest in human HeLa cells assessed as increase of phosphorylated histone H3 at Ser10 level at 1 uM after 24 hrs by Western blotting relative to control; type: functional
# Method in brief: (§3)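 HeLa treated with 1 μM and harvested at set times. Pellets were frozen, then lysed in HEPES/Triton X-100/NaCl buffer, pH 7.5, with phosphatase and protease inhibitors. Blots were probed sequentially for phospho-histone H3 (Ser10), histone H3, cyclin B1, PLK-1 and BubR1, with GAPDH as loading control. Antibodies: primary 1:1000, secondary 1:10,000. Fold increase is relative to control. N=3.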
# BT-474 = assay: Cytotoxicity against human BT474 cells expressing estrogen receptor after 96 hrs by trypan blue exclusion assay; type: functional, cell-based; conditions: BT-474, 96 h; method in brief: as §1
# HeLa [9] = assay: Induction of mitotic arrest in human HeLa cells assessed as increase of phosphorylated PLK1 level at 1 uM after 6 hrs by Western blotting relative to control; type: functional; method in brief: as §3
# HeLa [10] = assay: Induction of apoptosis in human HeLa cells assessed as cleavage of PARP at 1 uM after 24 hrs by Western blot analysis; type: functional, cell-based
# Method in brief: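 HeLa exposed to 1.0 μM for a time course. Lysates were resolved on 10% SDS-PAGE, blotted to nitrocellulose and probed with anti-PARP (primary 1:1000, secondary 1:10,000), with ECL detection. Cleaved PARP was taken as the apoptosis/caspase-3 marker. N=3.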
# MIA PaCa-2 = assay: Cytotoxicity against human MIAPaCa2 cells after 96 hrs by trypan blue exclusion assay; type: functional, cell-based; conditions: MIA PaCa-2, 96 h; method in brief: as §1
# HeLa [11] = assay: Induction of mitotic arrest in human HeLa cells assessed as unbound chromosome outside metaphase plate at 0.25 uM after 18 hrs by FITC-conjugated DAPI staining based fluorescence microscopy; type: functional, cell-based; method in brief: as §2
# Caco-2 = assay: Cytotoxicity against human Caco2 cells after 96 hrs by trypan blue exclusion assay; type: functional, cell-based; conditions: Caco-2, 96 h; method in brief: as §1
# [12] = Cytotoxicity against human COLO320 cells after 96 hrs by trypan blue exclusion assay; type: functional, cell-based; conditions: COLO 320, 96 h; method in brief: as §1
# SNU-5 = assay: Cytotoxicity against human SNU5 cells after 96 hrs by trypan blue exclusion assay; type: functional, cell-based; conditions: SNU-5, 96 h; method in brief: as §1
# HeLa [13] = assay: Induction of mitotic arrest in human HeLa cells assessed as increase of phosphorylated cyclin B1 level at 1 uM after 6 hrs by Western blotting relative to control; type: functional; method in brief: as §3
# HeLa [14] = assay: Induction of mitotic arrest in human HeLa cells assessed as increase of phosphorylated Bcl2 level at 1 uM after 24 hrs by Western blotting relative to control; type: functional
# HeLa [15] = assay: Induction of mitotic arrest in human HeLa cells assessed as dispersed chromosome spread with three or more tubulin bundles at 0.5 uM after 18 hrs by FITC-conjugated DAPI staining based fluorescence microscopy; type: functional, cell-based; method in brief: as §2
# Raji = assay: Cytotoxicity against human Raji cells after 96 hrs by trypan blue exclusion assay; type: functional, cell-based; method in brief: as §1
# A549 = assay: Cytotoxicity against human A549 cells after 96 hrs by trypan blue exclusion assay; type: functional, cell-based; conditions: A549, 96 h; method in brief: as §1
# HeLa [16] = assay: Induction of mitotic arrest in human HeLa cells assessed as increase of phosphorylated BUBR1 level at 1 uM after 6 hrs by Western blotting relative to control; type: functional; method in brief: as §3
# HeLa [17] = assay: Induction of mitotic arrest in human HeLa cells assessed as increase of phosphorylated histone H3 at Ser10 level at 1 uM after 6 hrs by Western blotting; type: functional, cell-based; method in brief: as §3
# DU-145 [18] = assay: Cell cycle arrest in human DU145 cells assessed as accumulation at G2/M phase at 2.5 uM by propidium iodide staining based FACS analysis; type: functional; conditions: TDE = time-dependent effect
# Method in brief: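 DU145 plated at 1.0 × 10^6 cells/dish and dosed 24 h later at 2.5 μM. Floating and trypsinised cells were pooled at 24, 48 and 72 h, fixed in ice-cold 70% ethanol for at least 24 h, stained 30 min at 37 °C with propidium iodide and RNase A, and analysed for DNA content by flow cytometry.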
compound,measurement,setting,value
COc1ccc(N/C=C\C(=O)c2cc(OC)c(OC)c(OC)c2Br)cc1O,IC50,MCF7,400 nM
same,IC50,HCT-15,40 nM
same,IC50,SK-MEL-28,200 nM
same,IC50,PANC-1,200 nM
same,IC50,K562,100 nM
same,IC50,HeLa [1],200 nM
same,inhibition,HeLa [2],inactive
same,IC50,[3],100 nM
same,IC50,DU-145 [4],60 nM
same,IC50,[5],500 nM
same,IC50,NCI-N87,300 nM
same,Activity,DU-145 [6],Dose-dependent effect
same,IC50,SK-BR-3,300 nM
same,IC50,[7],250 nM
same,IC50,BT-20,750 nM
same,fold change (FC),HeLa [8],121
same,IC50,BT-474,100 nM
same,fold change (FC),HeLa [9],2.5
same,Activity,HeLa [10],Active
same,IC50,MIA PaCa-2,800 nM
same,Activity,HeLa [11],Active
same,IC50,Caco-2,250 nM
same,IC50,[12],150 nM
same,IC50,SNU-5,250 nM
same,fold change (FC),HeLa [13],2.5
same,fold change (FC),HeLa [14],88
same,Activity,HeLa [15],Active
same,IC50,Raji,200 nM
same,IC50,A549,900 nM
same,fold change (FC),HeLa [16],2.95
same,Activity,HeLa [17],Active
same,Activity,DU-145 [18],tde
